In ChEMBL document CHEMBL4425127 (J Med Chem, 2016):
Calls of active or inactive are those of the source. The calls are words filed in the database; no cut-off is given here.

Legend:
[1] = Inhibition of recombinant Influenza A virus (A/Moscow/10/99(H3N2)) Neuraminidase N2 expressed in baculovirus infected insect cells using 4-MU-NANA as substrate preincubated for 30 mins followed by substrate addition by microplate reader analysis; parameters: species or system Influenza A virus (A/Moscow/10/1999(H3N2))
Outline: (§1)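 Purified recombinant NA, with activity pre-set to roughly 10–50 nM in PBS, preincubated with serial 5-fold inhibitor dilutions in PBS (top 1 mM) at 37 °C for 30 min. MUNANA solution (167 μM, PBS) then added. Fluorescence read at ex 355/em 460 nm.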

[2] = Binding affinity to recombinant Influenza A virus (A/Moscow/10/99(H3N2)) Neuraminidase N2 expressed in baculovirus infected insect cells measured up to 400 sec by surface plasmon resonance analysis; parameters: species or system Influenza A virus (A/Moscow/10/1999(H3N2))
Outline: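 NA covalently immobilised on CM5 chip by amine coupling. Analyte passed over at several concentrations in running buffer. BSA served as negative control protein. Constants from a steady-state affinity model; triplicate experiments.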

[3] = Aqueous solubility of compound; assay type: physicochemical; conditions: buffer
[4] = Inhibition of recombinant Influenza A virus (A/Anhui/1/2013(H7N9)) Neuraminidase N9 expressed in baculovirus infected insect cells using 4-MU-NANA as substrate preincubated for 30 mins followed by substrate addition by microplate reader analysis; outline: as §1
[5] = test system: MDCK; assay: Cytotoxicity against MDCK cells assessed as reduction in cell viability after 72 hrs by MTT assay; assay type: cell-based, Canis lupus familiaris; conditions: dog
[6] = Half life in Sprague-Dawley rat at 6 umol/kg, iv by HPLC analysis; assay type: ADME, organism-based; conditions: in vivo
Outline: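 Rats (n = 5) received a single tail-vein injection in physiological saline. Plasma levels measured by HPLC, using a reversed-phase C18 gradient with ammonium-containing aqueous/acetonitrile eluents over 5 min at 0.6 mL/min.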

[7] = test system: Influenza A virus; assay: (§2) Antiviral activity against Influenza A virus (A/Puerto Rico/8/34(H1N1)) infected in Balb/c mouse assessed as respiratory epithelium desquamation at 20 mg/kg qd administered intranasally as single dose at 2 hrs post infection measured after 7 days post infection by hematoxylin and eosin staining based microscopic analysis; assay type: functional, organism-based; conditions: A/Puerto Rico/8/1934(H1N1)
[8] = test system: Influenza A virus; assay: as §2, with “bronchial wall thickening in lungs” for “respiratory epithelium desquamation”; assay type: functional, organism-based; conditions: A/Puerto Rico/8/1934(H1N1)
[9] = test system: Influenza A virus; assay: Antiviral activity against Influenza A virus (A/Puerto Rico/8/34(H1N1)) infected in Balb/c mouse assessed as protection against lethal virus challenge by measuring mouse survival at 5 to 10 mg/kg qd administered intranasally for 7 days starting from 1 day post infection measured for 14 days; assay type: functional, organism-based; conditions: A/Puerto Rico/8/1934(H1N1)
Outline: (§3)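 BALB/c mice (6 per group) inoculated intranasally under anaesthesia with 10^5 pfu in 40 μL PBS. Inhibitor given intranasally in 40 μL PBS, either daily for 7 days from day 1 or once at 2 h pi; PBS-treated infected and uninfected controls. Weight and survival followed for 14 days; death counted at 25% weight loss or moribund. Mantel–Cox test.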

[10] = test system: Influenza A virus; assay: Antiviral activity against Influenza A virus (A/Puerto Rico/8/34(H1N1)) infected in Balb/c mouse assessed as protection against lethal virus challenge by measuring body weight at 5 to 10 mg/kg qd administered intranasally for 7 days starting from 1 day post infection measured for 14 days; assay type: functional, organism-based; conditions: A/Puerto Rico/8/1934(H1N1); outline: as §3
[11] = test system: Influenza A virus; assay: Antiviral activity against Influenza A virus (A/Puerto Rico/8/34(H1N1)) infected in Balb/c mouse assessed as immune cell infiltration in lungs at 5 mg/kg qd administered intranasally for 7 days starting from 1 day post infection by hematoxylin and eosin staining based microscopic analysis; assay type: functional, organism-based; conditions: A/Puerto Rico/8/1934(H1N1)
[12] = test system: Influenza A virus; assay: as §2, with “immune cell infiltration in lungs” for “respiratory epithelium desquamation”; assay type: functional, organism-based; conditions: A/Puerto Rico/8/1934(H1N1)
[13] = test system: Influenza A virus; assay: Antiviral activity against Influenza A virus (A/Puerto Rico/8/34(H1N1)) infected in Balb/c mouse assessed as bronchial wall thickening in lungs at 5 mg/kg qd administered intranasally for 7 days starting from 1 day post infection by hematoxylin and eosin staining based microscopic analysis; assay type: functional, organism-based; conditions: A/Puerto Rico/8/1934(H1N1)
[14] = test system: Influenza A virus; assay: Antiviral activity against Influenza A virus (A/Puerto Rico/8/34(H1N1)) assessed as decrease in lung lesions at 20 mg/kg qd administered intranasally as single dose at 2 hrs post infection measured after 7 days post infection by hematoxylin and eosin staining based microscopic analysis; assay type: functional, organism-based; conditions: A/Puerto Rico/8/1934(H1N1)
[15] = test system: Influenza A virus; assay: Antiviral activity against Influenza A virus (A/Puerto Rico/8/34(H1N1)) infected in Balb/c mouse assessed as respiratory epithelium desquamation at 5 mg/kg qd administered intranasally for 7 days starting from 1 day post infection by hematoxylin and eosin staining based microscopic analysis; assay type: functional, organism-based; conditions: A/Puerto Rico/8/1934(H1N1)
[16] = test system: Influenza A virus; assay: Antiviral activity against Influenza A virus (A/Anhui/1/2013(H7N9)) expressing A/Puerto Rico/8/34(H1N1) genes infected in MDCK cells assessed as reduction in viral replication after 72 hrs by hemagglutination test; assay type: functional, organism-based
[17] = test system: Influenza A virus; assay: Antiviral activity against Influenza A virus (A/Puerto Rico/8/34(H1N1)) infected in Balb/c mouse assessed as protection against lethal virus challenge by measuring mouse survival at 20 mg/kg administered intranasally as single dose at 2 hrs post infection measured up to 9 days post treatment; assay type: functional, organism-based; conditions: A/Puerto Rico/8/1934(H1N1); outline: as §3
[18] = test system: Influenza A virus; assay: Antiviral activity against Influenza A virus (A/Puerto Rico/8/34(H1N1)) infected in Balb/c mouse assessed as protection against lethal virus challenge by measuring body weight at 20 mg/kg administered intranasally as single dose at 2 hrs post infection measured up to 9 days post treatment; assay type: functional, organism-based; conditions: A/Puerto Rico/8/1934(H1N1); outline: as §3
[19] = test system: Influenza A virus H3N2; assay: Antiviral activity against Influenza A virus (A/Moscow/10/99(H3N2)) expressing A/Puerto Rico/8/34(H1N1) genes infected in MDCK cells assessed as reduction in viral replication after 72 hrs by hemagglutination test; assay type: functional, organism-based, A/Moscow/10/1999(H3N2); conditions: Influenza A virus, A/Moscow/10/1999(H3N2), MDCK, 72 h; read-out: EC50
[20] = test system: Influenza A virus; assay: Antiviral activity against Influenza A virus (A/Puerto Rico/8/34(H1N1)) assessed as decrease in lung lesions at 10 mg/kg qd administered intranasally for 7 days starting from 1 day post infection by hematoxylin and eosin staining based microscopic analysis; assay type: functional, organism-based; conditions: A/Puerto Rico/8/1934(H1N1)

In the case of CC(=O)N[C@@H]1[C@H]([C@@H](OC(=O)NCCOCCOCCOCCOCCOCCOCc2cn(CC(Cn3cc(COCCOCCOCCOCCOCCOCCNC(=O)O[C@@H]([C@@H]4OC(C(=O)O)=C[C@H](NC(=N)N)[C@H]4NC(C)=O)[C@H](O)CO)nn3)(Cn3cc(COCCOCCOCCOCCOCCOCCNC(=O)O[C@@H]([C@@H]4OC(C(=O)O)=C[C@H](NC(=N)N)[C@H]4NC(C)=O)[C@H](O)CO)nn3)Cn3cc(COCCOCCOCCOCCOCCOCCNC(=O)O[C@@H]([C@@H]4OC(C(=O)O)=C[C@H](NC(=N)N)[C@H]4NC(C)=O)[C@H](O)CO)nn3)nn2)[C@H](O)CO)OC(C(=O)O)=C[C@@H]1NC(=N)N (stereo partly drawn), the IC50 [1] is reported as 3.8 nM, the Kd [2] is reported as 1.5 nM and the solubility [3] is reported as “Soluble”. The IC50 [4] was 1 nM.
For CC(=O)N[C@H]1[C@H]([C@H](O)[C@H](O)CO)OC(C(=O)O)=C[C@@H]1N=C(N)N [ZANAMIVIR], the Activity [5] was “Non-Toxic” and the half-life [6] was 32 min.
For CC(=O)N[C@H]1[C@H]([C@H](O)[C@H](O)CO)OC(C(=O)O)=C[C@@H]1NC(=N)N [ZANAMIVIR], the Activity [7] was “inactive”, the Activity [8] was “inactive” and the IC50 [1] was 3 nM. For the same compound, the Activity [9] was “Active”, the Activity [10] was “Active” and the Kd [2] was 1.1 nM. The Activity [11] was “inactive”, the Activity [12] was “inactive” and the Activity [13] was “inactive”. The Activity [14] was “inactive”, the Activity [15] was “inactive” and the EC50 [16] was 6.1 nM. For the same compound, the Activity [17] was “inactive”, the Activity [18] was “inactive” and the IC50 [4] was 1.5 nM. The EC50 [19] was 17.7 nM and the Activity [20] was “inactive”.
